Tn7 DDE FP = disrupts Tn7 cyclic peptide binding to fibrin D-Dimer-E complex; inhibition, % at 8.3 µM; FP displacement of FITC-Tn7 peptide from fibrin DD(E); 0% = median of compound wells per plate; P02675; AID 720508; actives 0.13% (n = 370,000);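 active = inhibition above the mean of compounds falling within the control limits plus 3 SD of them, cut at about 14% in these data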;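 note: 0% = plate median of compound wells and 100% = 10 µM Aha-Tn7 peptide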
Target sequence (P02675 whole entry, looked up): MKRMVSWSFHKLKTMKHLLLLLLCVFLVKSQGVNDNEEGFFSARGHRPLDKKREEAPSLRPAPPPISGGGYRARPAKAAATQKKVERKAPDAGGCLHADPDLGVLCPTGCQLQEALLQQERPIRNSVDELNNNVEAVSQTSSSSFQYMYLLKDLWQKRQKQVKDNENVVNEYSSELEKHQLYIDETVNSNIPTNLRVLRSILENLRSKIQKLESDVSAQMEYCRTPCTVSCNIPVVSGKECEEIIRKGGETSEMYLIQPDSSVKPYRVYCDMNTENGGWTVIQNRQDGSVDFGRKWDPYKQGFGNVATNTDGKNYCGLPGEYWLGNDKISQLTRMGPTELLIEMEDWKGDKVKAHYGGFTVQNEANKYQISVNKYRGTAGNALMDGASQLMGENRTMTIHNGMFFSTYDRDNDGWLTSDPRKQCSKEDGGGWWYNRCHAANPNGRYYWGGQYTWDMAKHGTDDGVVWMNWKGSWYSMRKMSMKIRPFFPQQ
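System: human fibrin DD(E); quantity: Fibrin-DD(E) at 2 µM final; also added: fluorescent Tn7 probe at 0.1 µM; compound dosing: single nominal test concentration of 8.3 µM per compound; schedule: 10 min preincubation, 3 h with tracer, room temperature; detection: fluorescence polarization of the labelled Tn7 tracer; repeats: one replicate per compound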
proKLK7 act = activators of human kallikrein-7 zymogen | purified proKLK7, EDANS-DABCYL substrate fluorescence; 100% is mature enzyme control, 0% vehicle | P49862 | actives 0.9% (n = 370,000) | activation, % at 7 µM;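 active = activation above the mean of all tested compounds plus 3 SD, computed per campaign excluding outliers beyond control limits, cut at about 13% in these data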
CRFR2-BP ag = CRF-BP/CRF-R2 complex agonism. actives 0.46% (n = 350,000). HEK293 CRF-R2/CRF-BP, calcium dye fluorescence (FLIPR); percent of saturating CRF peptide response. activation, % at 13.2 µM;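 active = activation of at least 50%, plus an integration ratio under a set limit after plate pattern correction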;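 note: plate controls were neutral control wells without compound for no effect and CRF at EC100 for full effect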
DDE Tn6 FP inh = disrupts Tn6 cyclic peptide binding to fibrin D-Dimer-E complex; P02675; Fibrin DD(E) TRITC-Tn6 fluorescence polarization displacement; inhibition, % at 8.3 µM; actives 0.21% (n = 370,000);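 active = inhibition above a per-campaign cutoff: mean of compounds within control limits plus 3 SD, cut at about 15% in these data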;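 note: 0% = median of all compound wells on the plate and 100% = blocking peptide control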
CRFBP-R2 block = CRF-BP/CRF-R2 complex antagonism; HEK293 CRF-R2/CRF-BP, CRF-induced calcium fluorescence; inhibition, % at 11.8 µM; actives 0.59% (n = 350,000);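 active = inhibition of the ligand-induced calcium signal above about 50% at the single tested concentration, limit read from the data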
NRP1-CendR mod = alters CendR peptide binding to human NRP-1 | O14786 | FAM-RPARPAR peptide binding to NRP-1, fluorescence polarization | inhibition, % at 25 µM | actives 0.85% (n = 360,000);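 active = inhibition or corrected inhibition above about 18%, plus a signal ratio from 0.5 to 1.5, limit read from the data, passing the limit was not always enough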
* hit, by the source's call; / = not tested or not shown; + = active, no number. Hits are enriched below; roughly 2.9% of the tested compounds scored in any of these assays.

SMILES	Tn7 DDE FP	proKLK7 act	CRFR2-BP ag	DDE Tn6 FP inh	CRFBP-R2 block	NRP1-CendR mod
Cc1cccc(C(=O)N2CCc3ccccc3C2)c1[N+](=O)[O-]	-1	0	-5	-3	85*	5
O=c1c(N2CCOCC2)coc2ccccc12	2	0	-1	0	-6	-3
CC(C)C(C#CC1CC1)NCc1ccc2c(c1)OCO2 (stereo not drawn)	4	0	/	5	/	/
CC(=O)NCCNc1nc(NCc2cccs2)nc2ccsc12	6	0	/	-2	/	-2
CCN1CCN(CC(=O)Nc2ccc(C)cc2C)C(=O)C1=O	0	0	-1	3	-7	4
COc1cc(-n2c(C)nc3cc(C(=O)N4CCCN(C(C)=O)CC4)ccc32)cc(OC)c1OC	8	0	/	7	/	/
CC1(C(=O)NC(=S)NNC(=O)c2ccncc2)CCCCC1	3	-1	81*	0	33	-18
Cc1ccc(SCCN2CCN(C)CCC2=O)cc1	0	0	-3	2	6	26*
COC1(OC)N=C(N)C2(C#N)C(c3ccc(F)cc3)C12C#N (stereo not drawn)	1	-1	-1	7	32	31*
COc1ccc2c(c1OC)C(=O)N1c3ccccc3COC21 (stereo not drawn)	-3	1	-2	-7	67*	10
O=C1S/C(=C\c2ccc(O)c([N+](=O)[O-])c2)C(=O)N1c1ccccc1Cl	1	0	1	6	55*	-6
CC(C)C[C@@H]1NC(=O)[C@H]2C[C@@]3(C)c4ccccc4N[C@H]3N2C1=O	-5	0	/	-3	/	/
COc1cccc(NC(=S)NC(=O)Cc2ccc(Cl)cc2)c1	0	0	68*	0	-29	0
O=C(O/N=C1/CCSc2ccccc21)c1ccccc1	4	0	-1	-1	-4	26*
Cn1cc(CCOCc2ccccn2)c2ccccc21	1	1	/	-4	/	/
CCOC(=O)C1CCN(c2cc3c(cc2NC(=O)c2ccccc2Br)n(C)c(=O)n3C)CC1	2	3	-5	-1	-3	13
Cc1cc(C(=O)O[C@H]2CCC[C@@]3(C(=O)N(Cc4ccccc4)c4ccccc43)[C@H]2NC(=O)CCc2ccccc2)no1	-3	0	/	2	/	/
CCCCN1CCN(C(=O)c2cn(C(C)c3ccccc3)nn2)CC1 (stereo not drawn)	-2	-1	/	-6	/	/
O=[N+]([O-])c1cccc(/C=N/NC2=NCCCCC2)c1	8	0	-2	4	52*	-7
COC(=O)C1=C(C)N(C)C(=NCc2ccc3c(c2)OCO3)NC1c1ccc(Cl)cc1 (stereo not drawn)	0	0	/	-3	/	/
O=C(NCc1ccccc1)c1ccc(S(=O)(=O)N2CCCC2)cc1	1	0	0	-5	9	-1
CCN(CC)C(=O)[C@H]1C[C@H](CC(=O)NCc2cccc(C(F)(F)F)c2)C(=O)N2CCc3c([nH]c4cc(-c5ccco5)ccc34)[C@]12C	/	/	6	/	5	-23
N#CC(C#N)=NNc1ccc(S(=O)(=O)N2CCCCC2)cc1	-4	0	99*	-1	66*	-6
CCOC(=O)CC[C@H](NC(=O)[C@@H]1CC=C[C@@H]2CCN(Cc3ccc(Cl)cc3)C(=O)[C@@H]21)C(=O)OCC	8	/	/	-2	/	/
Cc1cc(N2CCOCC2)nc(NCc2ccccc2)n1	-4	0	122*	2	15	-2
CC1CCN(c2nc3ccccn3c(=O)c2C=O)CC1	-3	0	1	0	-4	-5
O=C(Nc1ccccc1N1CCCCC1)C1CCN(C(=O)c2ccc(Cl)cc2)CC1	-2	1	3	1	100*	4
C[C@@H](c1ccccc1)N1C[C@@H](COCc2ccccc2)Oc2cc(N3CC[C@@H](N(C)C)C3)ccc2S1(=O)=O	13	0	/	-1	/	25*
